Test results: ChEMBL document CHEMBL3120144, “Design, synthesis and molecular modeling of aloe-emodin derivatives as potent xanthine oxidase inhibitors” (Eur J Med Chem, 2014); call rule not given here

What was measured:
[1] = biological target: T1, Xanthine dehydrogenase/oxidase (Bos taurus, UniProt P80457); test: Inhibition of bovine xanthine oxidase using xanthine as substrate measured for 6 mins at 50 uM at 25 degC by spectrophotometry; details: cattle, 0.1 h
Procedure, shortened: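 Xanthine substrate, 25 °C, in 50 mM K₂HPO₄ buffer at pH 7.8. Xanthine was added as an 84.8 μg/mL solution in the same buffer; this is the added solution's concentration, not the final one. Test compounds were dissolved in DMSO and added at various concentrations.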

[2] = biological target: T1, Xanthine dehydrogenase/oxidase; test: Mixed-type inhibition of bovine xanthine oxidase using xanthine as substrate at 1.4 to 5.6 uM by Lineweaver-Burk plot; details: cattle
[3] = biological target: T1, Xanthine dehydrogenase/oxidase; test: Inhibition of bovine xanthine oxidase using xanthine as substrate measured for 6 mins at 25 degC by spectrophotometry

T1 sequence (P80457 whole entry): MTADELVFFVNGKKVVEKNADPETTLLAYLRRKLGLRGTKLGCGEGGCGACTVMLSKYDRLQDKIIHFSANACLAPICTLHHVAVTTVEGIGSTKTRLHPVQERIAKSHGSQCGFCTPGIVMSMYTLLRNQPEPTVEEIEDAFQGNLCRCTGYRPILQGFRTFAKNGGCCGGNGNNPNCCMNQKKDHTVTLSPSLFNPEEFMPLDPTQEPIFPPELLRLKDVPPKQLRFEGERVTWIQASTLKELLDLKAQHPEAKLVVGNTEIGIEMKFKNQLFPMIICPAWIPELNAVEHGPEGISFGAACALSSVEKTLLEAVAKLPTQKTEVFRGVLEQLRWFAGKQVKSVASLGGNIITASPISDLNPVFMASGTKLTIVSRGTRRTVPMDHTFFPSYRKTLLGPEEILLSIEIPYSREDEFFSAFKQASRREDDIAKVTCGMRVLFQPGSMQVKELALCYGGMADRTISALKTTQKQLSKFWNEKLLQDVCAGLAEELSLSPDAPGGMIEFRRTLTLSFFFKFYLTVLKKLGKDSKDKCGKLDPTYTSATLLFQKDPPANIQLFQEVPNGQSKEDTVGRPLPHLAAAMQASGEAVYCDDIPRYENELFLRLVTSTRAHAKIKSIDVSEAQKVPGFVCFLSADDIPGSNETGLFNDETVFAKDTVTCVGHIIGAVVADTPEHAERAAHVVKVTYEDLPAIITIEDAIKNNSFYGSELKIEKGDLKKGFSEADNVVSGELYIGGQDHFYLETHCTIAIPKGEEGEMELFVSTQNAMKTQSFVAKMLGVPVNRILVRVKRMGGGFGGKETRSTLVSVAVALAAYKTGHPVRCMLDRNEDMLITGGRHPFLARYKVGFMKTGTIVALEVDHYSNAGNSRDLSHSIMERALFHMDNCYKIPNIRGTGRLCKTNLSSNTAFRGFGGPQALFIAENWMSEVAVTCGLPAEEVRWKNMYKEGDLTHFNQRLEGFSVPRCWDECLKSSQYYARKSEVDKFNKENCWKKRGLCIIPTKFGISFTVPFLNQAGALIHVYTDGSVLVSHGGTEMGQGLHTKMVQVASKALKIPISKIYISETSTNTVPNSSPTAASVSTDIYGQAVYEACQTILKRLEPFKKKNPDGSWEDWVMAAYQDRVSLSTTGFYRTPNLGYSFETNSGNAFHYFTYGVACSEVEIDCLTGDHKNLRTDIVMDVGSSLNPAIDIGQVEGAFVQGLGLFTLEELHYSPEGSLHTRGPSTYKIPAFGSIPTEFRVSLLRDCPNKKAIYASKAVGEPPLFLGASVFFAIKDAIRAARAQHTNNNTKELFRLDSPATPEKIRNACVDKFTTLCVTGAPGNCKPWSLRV

| inhibition at 50 µM [1] | Structure (SMILES) | further results |
| --- | --- | --- |
| < 10% | COc1cccc2c1C(=O)c1c(OC)cc(/C=N/O)cc1C2=O | – |
| 7.2% | CC(=O)OC[C@H]1OC(OC(C)=O)[C@H](NC(=O)c2cc(O)c3c(c2)C(=O)c2cccc(O)c2C3=O)[C@H](OC(C)=O)[C@@H]1OC(C)=O (stereo not given in full) | – |
| 9.77% | COc1cccc2c1C(=O)c1c(OC)cc(CO)cc1C2=O | – |
| < 10% | COc1cccc2c1C(=O)c1c(OC)cc(/C=N/N)cc1C2=O | – |
| 18.4% | O=C1c2cccc(O)c2C(=O)c2c(O)cc(CCl)cc21 | – |
| 93.3% | O=Cc1cc(O)c2c(c1)C(=O)c1cccc(O)c1C2=O | inhibition (INH) [2]: Active; IC50 [3]: 2.79 µM; inhibition (INH) ([3]; cattle, 0.1 h): Dose-dependent effect |
| 94.5% | O=C1c2cccc(O)c2C(=O)c2c(O)cc(/C=N/c3ccccc3)cc21 | IC50 [3]: 3.87 µM |
| < 10% | COc1cccc2c1C(=O)c1c(OC)cc(C[N+](C)(C)C)cc1C2=O | – |
| 3.63% | O=C(O)c1cc(O)c2c(c1)C(=O)c1cccc(O)c1C2=O [RHEIN] | – |
| < 10% | COc1cccc2c1C(=O)c1c(OC)cc(C[N+](C)(C)c3ccccc3)cc1C2=O | – |
| 17.5% | COc1cccc2c1C(=O)c1c(OC)cc(/C=N/c3ccccc3)cc1C2=O | – |
| 14.3% | COc1cccc2c1C(=O)c1c(OC)cc(CCl)cc1C2=O | – |
| 36.5% | COc1cccc2c1C(=O)c1c(OC)cc(C=O)cc1C2=O | – |
| < 10% | COc1cccc2c1C(=O)c1c(OC)cc(C[n+]3ccccc3)cc1C2=O | – |
| 68.8% | C[N+](C)(C)Cc1cc(O)c2c(c1)C(=O)c1cccc(O)c1C2=O | IC50 [3]: 18.7 µM |
| < 10% | O=C1c2cccc(O)c2C(=O)c2c(O)cc(C[n+]3ccccc3)cc21 | – |
| 93.4% | CC(=O)OC[C@H]1OC(OC(C)=O)[C@H](/N=C/c2cc(O)c3c(c2)C(=O)c2cccc(O)c2C3=O)[C@H](OC(C)=O)[C@@H]1OC(C)=O (stereo not given in full) | IC50 [3]: 8.43 µM |
| < 10% | C[N+](C)(Cc1cc(O)c2c(c1)C(=O)c1cccc(O)c1C2=O)c1ccccc1 | – |

| Structure (SMILES) | inhibition at 50 µM [1] | further results |
| --- | --- | --- |
| O=C1c2cccc(O)c2C(=O)c2c(O)cc(CO)cc21 [ALOE-EMODIN] | 22.5% | – |
